ChEMBL document CHEMBL3085653, “Synthesis and evaluation of hexahydropyrimidines and diamines as novel hepatitis C virus inhibitors” (Eur J Med Chem, 2013)
Where a name gives a salt, the structure may show the parent alone. Activity calls are given as the source filed them. The calls are words filed in the database; no cut-off is given here.

What was measured:
Hepatitis C virus [1] = assay: Antiviral activity against cell culture derived HCV expressing NS5A-GFP fusion protein infected in human HuH7 cells assessed as inhibition of viral life cycle after 72 hrs by Hoechst-33342 staining-based confocal microscopy; assay type: functional, organism-based, Hepacivirus hominis; conditions: Huh-7, 72 h
[2] = Cytotoxicity against human HuH7 cells; assay type: cell-based, Huh-7
[3] = Selectivity index, ratio of CC50 for human HuH7 cells to EC50 for cell culture derived HCV expressing NS5A-GFP fusion protein; parameters: species or system Huh-7
Outline: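 Index is CC50 divided by EC50. Both values come from the same 10-point dose response in naïve Huh-7 cells infected with NS5A-GFP HCVcc (MOI 1), read at 72 h post-infection. EC50 taken from GFP-positive infection and CC50 from Hoechst nuclei counts, by confocal imaging. Duplicates with quadruplicate measurements.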

Hepatitis C virus [4] = assay: Antiviral activity against HCV assessed as prevention of infectious virions release into cell culture supernatant by viral supernatant transfer assay; assay type: functional, organism-based; conditions: Hepacivirus hominis
[5] = Chemical stability in cell culture medium assessed as formation of N1,N3-dibenzylpropane-1,3-diamine at 37 degC after 2 days by LC/MS analysis; assay type: physicochemical; conditions: 48 h
Outline: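 Compound incubated with cells in culture medium at 37 °C for two days. Supernatant then analysed by LC/MS for the parent compound and the ring-opened diamine.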

Hepatitis C virus [6] = assay: Antiviral activity against HCV expressing GFP infected in human HuH7 cells assessed as inhibition of viral RNA replication after 72 hrs by Hoechst-33342 staining-based confocal microscopy; assay type: functional, organism-based, Hepacivirus hominis; conditions: Huh-7, 72 h
Outline: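 Huh-7 replicon cells expressing GFP seeded at 2000 cells/well and incubated overnight, then given serially diluted compounds for 72 h. Cells fixed in 2% PFA and nuclei stained with Hoechst 33342 (10 μg/mL). Automated confocal imaging used: RNA replication read as GFP expression, cytotoxicity as nucleus counts. EC50 calculated by non-linear regression.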

[7] = Metabolic stability in liver microsomes (unknown origin) assessed as formation of N1,N3-dibenzylpropane-1,3-diamine by mass spectrum analysis; assay type: ADME, Microsome
Hepatitis C virus [8] = assay: Antiviral activity against HCV pseudoparticle expressing envelope protein E1 and E2 assessed as inhibition of E1/E2-mediated viral entry into human Huh7 cells treated for 1 hr prior to viral inoculation followed by compound washout 12 hrs post viral inoculation measured after 72 hrs by GFP reporter gene-based confocal microscopic analysis; assay type: functional, organism-based, Hepacivirus hominis; conditions: Huh-7

SMILES	EC50 (Hepatitis C virus [1]) [nM]	CC50 [2] [µM]	Ratio CC50/EC50 [3]	Activity (Hepatitis C virus [4])	Stability [5]	EC50 (Hepatitis C virus [6]) [µM]	Stability [7]	EC50 (Hepatitis C virus [8]) [µM]
c1ccc(CCNCCCNCCc2ccccc2)cc1	1100	12	11					
O=C1N(Cc2ccccc2)CCCN1Cc1ccccc1	> 50000	> 50		Active				
c1ccc(CN2CCCN(Cc3ccccc3)C2c2ccncc2)cc1	4300	> 50	>12	Active	Unstable	> 50	Unstable	4
CC(CNCCCNCC(C)c1ccccc1)c1ccccc1 (stereo unspecified)	1200	18	15					
NCCCCNCCCN [SPERMIDINE TRIHYDROCHLORIDE]	> 50000	> 50						
CN(C)c1ccc(C2N(Cc3ccccc3)CCN2Cc2ccccc2)cc1	> 50000	> 50						
c1ccc(CN2CCN(Cc3ccccc3)C2c2ccncc2)cc1	> 50000	> 50						
c1ccc(CNCCOCCNCc2ccccc2)cc1	1700	28	16					
CN(C)c1ccc(C2N(Cc3ccccc3)CCCN2Cc2ccccc2)cc1	25000	> 50	>2	Active				
CC1N(Cc2ccccc2)CCN1Cc1ccccc1	> 50000	> 50						
COc1ccc(CNCCCNCc2ccc(OC)cc2)cc1	1500	33	22					
CN(C)c1ccc(CNCCCNCc2ccc(N(C)C)cc2)cc1	880	17	19					
Fc1ccccc1CN1CCCN(Cc2ccccc2Cl)C1c1cccc(C(F)(F)F)c1 (stereo unspecified)	11000	> 50	>4.5	Active				
NCCCCN [PUTRESCINE DIHYDROCHLORIDE]	> 50000	> 50						
O=C(NCCCNC(=O)c1ccccc1)c1ccccc1	> 50000	> 50						
CC(=O)N(CCCCN(Cc1ccccc1)C(C)=O)Cc1ccccc1	> 50000	> 50						
COc1cccc(CN2CCCN(Cc3ccccc3F)C2c2ccncc2)c1 (stereo unspecified)	4700	> 50	>11	Active				
CC(C(=O)NCCCNC(=O)C(C)c1ccccc1)c1ccccc1 (stereo unspecified)	> 50000	> 50						
NCCCNCCCCNCCCN [SPERMINE]	> 50000	> 50						
Cc1ccc(C2N(Cc3ccccc3)CCCN2Cc2ccccc2)o1	> 50000	> 50		Active				
COc1ccc(CN2CCCC(CNc3ccc(OC)cc3)C2)cc1 (stereo unspecified)	11000	> 50	>4.7					

SMILES	EC50 (Hepatitis C virus [1]) [nM]	CC50 [2] [µM]	Ratio CC50/EC50 [3]	Activity (Hepatitis C virus [4])	Stability [5]	EC50 (Hepatitis C virus [6]) [µM]	Stability [7]	EC50 (Hepatitis C virus [8]) [µM]
CC1N(Cc2ccccc2)CCCN1Cc1ccccc1	3700	> 50	>14	Active				
c1ccc(CNCCNCc2ccccc2)cc1	> 50000	> 50						
c1ccc(CNCCCNCc2ccccc2)cc1	4600	27	5.9					
c1ccc(CNCCCCCNCc2ccccc2)cc1	610	29	48					
COc1ccc(CN2CCCN(Cc3ccc(OC)cc3)C2c2ccc(C(F)(F)F)cc2)cc1	1600	34	21	Active				
CN(C)c1ccc(CN2CCCN(Cc3ccc(N(C)C)cc3)C2c2ccc(C(F)(F)F)cc2)cc1	1500	23	15	Active				
COc1ccc(CNCCCCNCc2ccc(OC)cc2)cc1	380	32	84					
FC(F)(F)c1cccc(C2N(Cc3ccccc3)CCCN2Cc2ccccc2)c1	6500	> 50	>7.7	Active				
COc1ccc(CN2CCCN(Cc3ccc(OC)cc3)C2c2cccc(C(F)(F)F)c2)cc1	3200	43	13	Active				
c1ccc(CN2CCCN(Cc3ccccc3)C2)cc1	> 50000	> 50		Active				
CN(C)c1ccc(CN2CCCN(Cc3ccc(N(C)C)cc3)C2c2ccc(F)cc2)cc1	1300	15	12	Active				
c1ccc(NCCCCNc2ccccc2)cc1	> 50000	> 50						
COc1ccc(CN2CCCN(Cc3ccc(OC)cc3)C2c2ccc(C#N)c(F)c2)cc1	1900	29	15	Active				
COc1ccc(CN2CCCN(Cc3ccc(OC)cc3)C2c2ccc(C#N)cc2)cc1	1500	20	13	Active				
CN(C)c1ccc(CN2CCCN(Cc3ccc(N(C)C)cc3)C2c2ccncc2)cc1	830	14	17	Active				
COc1ccc(CN2CCCN(Cc3ccc(OC)cc3)C2c2ccc(F)cc2)cc1	1900	38	20	Active				
CN(C)c1ccc(CNCCCCNCc2ccc(N(C)C)cc2)cc1	320	11	34					
COc1ccc(CN2CCCN(Cc3ccc(OC)cc3)C2c2ccncc2)cc1	1500	23	15	Active				
COc1ccc(CN2CCCN(Cc3ccc(OC)cc3)C2c2ccc(N(C)C)cc2)cc1	1300	28	22	Active				
COc1ccc(CNCC2CCCN(Cc3ccc(OC)cc3)C2)cc1 (stereo unspecified)	1100	34.5	31					
COc1cccc(CN2CCCN(Cc3ccccc3F)C2c2ccc(C(F)(F)F)cc2)c1 (stereo unspecified)	2700	23	8.5	Active				
